Assay results taken from PMC6210075 (ACS Omega, 2018).

How the values were obtained:
serine hydrolases [1] = molecular target: T1, serine hydrolases (Mus musculus, UniProt O08914); test: Activity-based protein profiling; assay type: biochemical; details: mouse brain tissue homogenate, inhibitor 20 µM
T1 sequence (O08914 1-579): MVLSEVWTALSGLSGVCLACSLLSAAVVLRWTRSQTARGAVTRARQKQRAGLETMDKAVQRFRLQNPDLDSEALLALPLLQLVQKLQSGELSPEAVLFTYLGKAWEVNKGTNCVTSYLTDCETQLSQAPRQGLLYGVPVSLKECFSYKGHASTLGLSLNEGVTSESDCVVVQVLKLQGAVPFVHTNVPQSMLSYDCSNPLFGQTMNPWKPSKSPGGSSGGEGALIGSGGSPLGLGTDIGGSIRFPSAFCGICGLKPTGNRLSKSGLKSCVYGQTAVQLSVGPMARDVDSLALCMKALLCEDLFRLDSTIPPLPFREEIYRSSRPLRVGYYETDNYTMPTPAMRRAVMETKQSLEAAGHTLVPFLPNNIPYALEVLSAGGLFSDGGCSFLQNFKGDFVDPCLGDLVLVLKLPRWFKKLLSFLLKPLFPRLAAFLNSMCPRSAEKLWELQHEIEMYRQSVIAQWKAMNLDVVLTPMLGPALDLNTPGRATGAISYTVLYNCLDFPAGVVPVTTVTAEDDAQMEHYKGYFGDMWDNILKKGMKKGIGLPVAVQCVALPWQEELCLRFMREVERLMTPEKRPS

serine hydrolases [2] = test: Activity-based protein profiling; assay type: biochemical, mouse; details: mouse liver tissue homogenate, inhibitor 20 µM
human FAAH = molecular target: T2, human FAAH (Homo sapiens, UniProt O00519); test: FAAH fluorescent inhibition assay; assay type: biochemical
T2 sequence (O00519 1-579): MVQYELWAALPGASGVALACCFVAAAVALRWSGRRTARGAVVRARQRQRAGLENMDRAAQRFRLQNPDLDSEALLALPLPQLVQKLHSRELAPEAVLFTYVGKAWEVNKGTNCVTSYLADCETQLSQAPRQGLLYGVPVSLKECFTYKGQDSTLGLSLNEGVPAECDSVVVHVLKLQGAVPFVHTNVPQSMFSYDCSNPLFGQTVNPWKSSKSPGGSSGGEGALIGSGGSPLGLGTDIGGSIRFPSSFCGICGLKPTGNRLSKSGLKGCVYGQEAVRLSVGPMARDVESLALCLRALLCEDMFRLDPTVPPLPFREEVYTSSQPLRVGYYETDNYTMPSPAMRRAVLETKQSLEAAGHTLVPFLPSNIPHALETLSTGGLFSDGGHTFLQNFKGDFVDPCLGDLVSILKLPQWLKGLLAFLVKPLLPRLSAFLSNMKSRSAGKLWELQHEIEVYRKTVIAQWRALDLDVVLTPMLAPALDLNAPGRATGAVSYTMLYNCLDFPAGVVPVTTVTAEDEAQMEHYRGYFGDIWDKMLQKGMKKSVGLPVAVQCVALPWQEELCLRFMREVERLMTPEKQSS

rat FAAH = molecular target: T3, rat FAAH (Rattus norvegicus, UniProt P97612); test: FAAH fluorescent inhibition assay, rat brain microsomes; assay type: biochemical
T3 sequence (P97612 1-579): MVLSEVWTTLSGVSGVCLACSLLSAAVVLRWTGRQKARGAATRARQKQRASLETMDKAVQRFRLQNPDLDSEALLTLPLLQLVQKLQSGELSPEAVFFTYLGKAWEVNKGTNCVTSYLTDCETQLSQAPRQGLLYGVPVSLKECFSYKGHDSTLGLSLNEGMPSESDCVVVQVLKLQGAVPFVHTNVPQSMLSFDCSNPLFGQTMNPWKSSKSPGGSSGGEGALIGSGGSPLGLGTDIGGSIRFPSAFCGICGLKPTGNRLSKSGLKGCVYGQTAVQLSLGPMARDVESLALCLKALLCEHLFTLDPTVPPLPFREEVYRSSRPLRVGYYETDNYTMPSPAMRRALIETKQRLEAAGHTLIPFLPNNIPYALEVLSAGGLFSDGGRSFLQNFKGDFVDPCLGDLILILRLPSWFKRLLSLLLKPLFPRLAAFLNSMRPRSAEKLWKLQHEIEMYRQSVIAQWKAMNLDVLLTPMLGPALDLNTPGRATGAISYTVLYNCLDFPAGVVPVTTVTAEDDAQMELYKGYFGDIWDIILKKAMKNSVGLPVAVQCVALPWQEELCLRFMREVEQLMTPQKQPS
Outline: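 Rat brain microsomes: tissue homogenized in 20 mM phosphate (pH 7.4, 5 mM EDTA), spun at 9000g for 20 min, then 100 000g for 1 h, and stored at −80 °C. OMP (100 μM final) in 0.1 M sodium phosphate pH 8, 0.1 mg/mL BSA, 2% DMSO, 37 °C. Fluorescence (ex 303/em 394 nm) read every 30 s for 10 min. No-enzyme background subtracted. IC50 from linear regression of log[I] vs % remaining activity; triplicates.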

mouse sEH = molecular target: T4, mouse sEH (Mus musculus, UniProt P34914); test: sEH fluorescent inhibition assay, recombinant mouse sEH; assay type: biochemical
T4 sequence (P34914 1-554): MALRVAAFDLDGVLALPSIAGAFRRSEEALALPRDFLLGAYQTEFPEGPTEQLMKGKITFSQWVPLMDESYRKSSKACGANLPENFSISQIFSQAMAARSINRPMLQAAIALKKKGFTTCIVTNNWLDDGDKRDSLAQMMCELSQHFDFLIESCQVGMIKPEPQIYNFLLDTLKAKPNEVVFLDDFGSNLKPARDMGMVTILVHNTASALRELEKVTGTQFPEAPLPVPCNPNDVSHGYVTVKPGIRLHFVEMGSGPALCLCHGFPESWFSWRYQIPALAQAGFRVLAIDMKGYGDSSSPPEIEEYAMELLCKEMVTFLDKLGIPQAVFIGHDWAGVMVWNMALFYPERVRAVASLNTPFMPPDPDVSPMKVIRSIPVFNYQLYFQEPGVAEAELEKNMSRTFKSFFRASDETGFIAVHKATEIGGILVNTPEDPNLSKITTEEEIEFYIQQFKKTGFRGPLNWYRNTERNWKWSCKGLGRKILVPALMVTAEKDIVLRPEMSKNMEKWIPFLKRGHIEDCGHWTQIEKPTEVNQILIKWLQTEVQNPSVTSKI

[3] = FAAH IC50 (60 min pre-incubation), 60 min pre-incubation

difference in potency on FAAH (human FAAH; compared to 11)	IC50 (rat FAAH; FAAH IC50 (5 min pre-incubation), 5 min pre-incubation)	SMILES	intensity of the FAAH band (ABPP) (serine hydrolases [1])	other serine hydrolase bands (ABPP) (serine hydrolases [2])	IC50 (human FAAH)	IC50 (rat FAAH; [3])	IC50 (mouse sEH)
		O=C(Nc1cccnc1)N1CCC(Cc2cccc(Oc3ccc(C(F)(F)F)cn3)c2)CC1 [PF-3845, reference compound]	reduced	neither 11, 13, 14, 18, nor PF-3845 had any effect on the intensity of other bands	0.65 nM	0.2 nM	1200 nM
< 3 fold	> 10000 nM	O=C(Nc1ccc(C(F)(F)F)cc1F)N1CCC(Cc2cccc(Oc3ccc(C(F)(F)F)cn3)c2)CC1 [compound 18]	does not appear to fully inhibit the band corresponding to FAAH	neither 11, 13, 14, 18, nor PF-3845 had any effect on the intensity of other bands		1100 nM	360 nM
